Laboratory results from article PMC10438863 (Journal of Enzyme Inhibition and Medicinal Chemistry, 2023).

Tests used:
Bcl-2 protein family = experiment: Western blot of apoptosis associated proteins; assay type: cell-based; conditions: K562, 48 h, western blotting
Outline: (§1)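 K562 cells were treated with or without test compound at several concentrations for 48 h. They were lysed in cold buffer with PMSF and centrifuged at 14,000 rpm for 15 min, and protein was quantified by BCA. Equal protein was run on SDS-PAGE, blotted to PVDF, blocked in 5% skim milk for 2 h, probed overnight at 4 °C, then secondary antibody for 1–2 h, and detected by ECL with densitometry. Targets: Cdc-2, Cyclin B1, Cdc25c; Bad, Bax, Bcl-2, Bcl-xl; GAPDH reference.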

normal cell line HFL-1 = experiment: CCK-8 assay, normal cell line HFL-1; assay type: cell-based; conditions: read-out: IC50 (µM) HFL-1; normal cell line HFL-1; CCK-8, 72 h; mean ± SD
Outline: (§2)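 Cells were grown in RPMI-1640 with 10% FBS at 37 °C in 5% CO2. About 3.5 × 10^3 cells/well were seeded, grown 24 h, then given test compound at several concentrations for 72 h in triplicate wells. CCK-8 was added for 2–3 h and OD read at 450 nm to give inhibition rate or IC50. K562 screen: mean of ≥2 independent experiments. Five-line panel: mean ± SD of three.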

HUVEC = experiment: Inhibition of HUVEC proliferation; assay type: cell-based, human; conditions: read-out: IC50 in inhibiting the proliferation of HUVEC
MDA-MB-231 cells [1] = experiment: Transwell migration assay; assay type: cell-based; conditions: 60 nM, untreated 231.3 ± 12.2
HUVECs [2] = experiment: HUVEC tube formation assay on Matrigel; assay type: cell-based, human; conditions: 60 nM
Hela = experiment: CCK-8 antiproliferative assay, Hela; assay type: cell-based; conditions: read-out: IC50 (µM) Hela; Hela; CCK-8, 72 h; mean ± SD
Outline: as §2

K562 cells [3] = experiment: Annexin V-FITC/PI apoptosis flow cytometry; assay type: cell-based; conditions: 60 nM, 48 h, control 2.47%
[4] = test system: Cyclin B1, Cdc-2 and Cdc-25c; experiment: Western blot of G2/M phase associated proteins; assay type: cell-based; conditions: K562; 48 h; western blotting; dose-dependent
Outline: as §1

[5] = test system: colchicine binding site on tubulin; experiment: [3H]-colchicine competition scintillation proximity assay; conditions: tubulin 1 µM, [3H]-colchicine 5 µM
Outline: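 Competition scintillation proximity assay. Test compound was added to buffer (80 mM PIPES pH 6.8, 1 mM EGTA, 1 mM MgCl2, 10% glycerol, 1 mM GTP) containing tubulin 1 µM, then [3H]-colchicine 5 µM. After 2 h incubation, streptavidin-labelled SPA beads were added and radioactivity counted. Percent inhibition of colchicine binding was reported as mean ± SD of three independent experiments.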

H22 allograft = H22 allograft mice model, in vivo antitumor effect; conditions: 20 mg/kg i.v. once a day, three weeks
Outline: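 H22 cells in log phase (1 × 10^7 cells/mL, 0.1 ml) were injected s.c. into the right flank. Tumour size and body weight were recorded every two days. Mice were sacrificed at about 21 days. TGI (%) = (1 − Wt/Wc) × 100, using mean tumour weights.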

A549 = experiment: CCK-8 antiproliferative assay, A549; assay type: cell-based; conditions: read-out: IC50 (µM) A549; A549; CCK-8, 72 h; mean ± SD
Outline: as §2

H22 tumour = experiment: Immunohistochemistry of tumour tissue; assay type: in vivo, mice; conditions: H22 tumours; 20 mg/kg; IHC; vs control group
Outline: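 Tumours came from the vehicle, CA-4 20 mg/kg and test compound 20 mg/kg allograft groups. They were fixed in 4% paraformaldehyde overnight, paraffin-embedded and sectioned. Sections were blocked with 1% BSA for 20 min, incubated with CD31 or Ki67 primary antibody overnight at 4 °C, then HRP goat anti-rabbit for 1 h, developed with DAB and counterstained with haematoxylin. CD31 staining gave microvessel density.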

[6] = H&E staining of vital organs, in vivo safety; conditions: mice; 20 mg/kg; heart, liver, spleen, lung, kidney
Outline: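 Heart, liver, spleen, lung and kidney came from the H22 allograft mice at sacrifice: vehicle, CA-4 20 mg/kg and test compound 20 mg/kg groups. Organs were fixed in 4% paraformaldehyde overnight, paraffin-embedded, sectioned and stained with haematoxylin and eosin.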

K562 cell line = experiment: CCK-8 antiproliferative assay, K562; assay type: cell-based; conditions: K562, CCK-8, 72 h
Outline: as §2

K562 cells [7] = experiment: Confocal immunofluorescence assay of microtubule networks; assay type: cell-based; conditions: 48 h, 15, 30, 60 nM
HUVECs [8] = experiment: HUVEC wound healing assay; assay type: cell-based, human; conditions: 24 h, dose-dependent
Outline: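 HUVECs were seeded at 5 × 10^5 cells/well overnight and incubated with or without test compound at several concentrations for 24 h. The monolayer was then scratched with a pipette tip and washed with PBS. The wound was imaged at 100× and imaged again after a further 24 h of culture.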

K562 cells [9] = experiment: PI cell cycle flow cytometry; assay type: cell-based; conditions: 48 h, untreated 12.99 ± 0.26%
MDA-MB-231 cells [10] = experiment: Transwell invasion assay; assay type: cell-based; conditions: 60 nM, untreated 81.3 ± 5.7
H22 = experiment: CCK-8 antiproliferative assay, H22; assay type: cell-based, mouse; conditions: read-out: IC50 (µM) H22; H22; CCK-8, 72 h; mean ± SD
Outline: as §2

K562 cells [11] = experiment: Hoechst 33342 staining; assay type: cell-based; conditions: 48 h

2-methoxy-4-((4,5,6-trimethoxy-2,3-dihydro-1H-inden-2-yl)methyl)phenol [Compound 12d]
expression of antiapoptotic proteins Bcl-2 and Bcl-xl (Bcl-2 protein family): downregulated
expression level of proapoptotic proteins Bax and Bad (Bcl-2 protein family; dose-dependent): upregulated
IC50 (normal cell line HFL-1): 0.271 ± 0.031 µM
IC50 (HUVEC): 2260 ± 380 nM
number of migrated cells (MDA-MB-231 cells [1]): 124.0 ± 9.2
tube formation (capillary-like tubular networks) of HUVECs (HUVECs [2]): almost all of the tube-like structure was broken
IC50 (Hela): 0.078 ± 0.005 µM
percent of total apoptosis cells (K562 cells [3]): 57.90%
expression levels of Cyclin B1, Cdc-2 and Cdc-25c [4]: down-regulate
Inhibition (%) of colchicine binding ([5]; compound 1 µM): 59.81 ± 3.84%
Inhibition (%) of colchicine binding ([5]; compound 5 µM): 71.43 ± 1.03%
body weight (H22 allograft): no obvious body weight loss
tumour growth inhibition (TGI) value (H22 allograft; by tumour weight): 74.94%
IC50 (A549): 0.087 ± 0.009 µM
Ki67-positive cells (H22 tumour): decreased number of Ki-67 positive cells
microvessel density (MVD), CD31 (H22 tumour): lower MVD level
pathological damage of vital organs (H&E) [6]: without obvious pathological damage
Inhibition rate (%) (K562 cell line; 0.1 µM): 78.82%
Inhibition rate (%) (K562 cell line; 1 µM): 80.57%
IC50 (K562 cell line; read-out: IC50 (µM) K562, mean ± SD): 0.028 ± 0.007 µM
effect on microtubule networks (K562 cells [7]): caused disorder and destruction of microtubule networks
wound healing effect of HUVECs (HUVECs [8]): the wound healing effect was disrupted
population at the G2/M phase (K562 cells [9]; 15 nM): 16.07 ± 0.83%
population at the G2/M phase (K562 cells [9]; 30 nM): 21.23 ± 1.14%
population at the G2/M phase (K562 cells [9]; 60 nM): 24.66 ± 0.63%
number of invaded cells (MDA-MB-231 cells [10]): 51.3 ± 2.5
IC50 (H22): 0.068 ± 0.008 µM
apoptosis morphology and nucleus changes (K562 cells [11]): induced K562 cells nuclear fragmentation and cell morphology changes
